The values that follow come from ChEMBL document CHEMBL3351247 (J Med Chem, 2014).

Data set [1] concerns the target Kappa-type opioid receptor (Homo sapiens, UniProt P41145). As to the kind of experiment: Agonist activity at human KOR expressed in CHO cells assessed as inhibition of forskolin-induced cAMP accumulation after 30 mins by luminescence assay. The format is functional, cell-based. In short, it runs like this: (§1)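 CHO cells stably expressing KOR or MOR, plated at 10 000 cells/well and incubated overnight at 37 °C. Compounds given as 10-point serial dilutions (1% DMSO final) with 20 μM forskolin final in HBSS/10 mM HEPES. Incubation 30 min at 37 °C, then detection reagents overnight at room temperature. HitHunter cAMP luminescence read-out; data normalized to vehicle and forskolin-only controls, nonlinear regression.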
In general terms: cAMP levels reflect the balance of adenylyl cyclase and phosphodiesterase activity.

Data set [2] deals with Rattus norvegicus. Put plainly: Toxicity in Sprague-Dawley rat assessed as inactive lever pressing during extinction period at 1 mg/kg, ip. The class given is organism-based. On the set-up: dose 1 mg/kg, route intraperitoneal. As to conditions: in vivo. The method, boiled down: (§2)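 Male Sprague-Dawley rats (300–350 g) trained to IV cocaine self-administration (0.5 mg/kg/infusion) on FR5 in 2 h daily sessions, then extinction with saline-heparin and cocaine-prime (20 mg/kg) reinstatement. Agonist given ip in DMSO:Tween 80:water 2:1:7 10 min before prime.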

The subject of data set [3] is Rattus norvegicus. As to the kind of experiment: Toxicity in Sprague-Dawley rat assessed as inactive lever pressing during extinction period at 0.3 mg/kg, ip. The format is organism-based. On the set-up: dose 0.3 mg/kg, route intraperitoneal. As to conditions: in vivo. In short, it runs like this:
as §2

Another data set deals with Mu-type opioid receptor (Homo sapiens, UniProt P35372). Put plainly: Agonist activity at human MOR expressed in CHO cells assessed as inhibition of forskolin-induced cAMP accumulation after 30 mins by luminescence assay. The format is functional, cell-based. The method, boiled down: as §1
Mu-type opioid receptor, sequence (P35372 whole entry): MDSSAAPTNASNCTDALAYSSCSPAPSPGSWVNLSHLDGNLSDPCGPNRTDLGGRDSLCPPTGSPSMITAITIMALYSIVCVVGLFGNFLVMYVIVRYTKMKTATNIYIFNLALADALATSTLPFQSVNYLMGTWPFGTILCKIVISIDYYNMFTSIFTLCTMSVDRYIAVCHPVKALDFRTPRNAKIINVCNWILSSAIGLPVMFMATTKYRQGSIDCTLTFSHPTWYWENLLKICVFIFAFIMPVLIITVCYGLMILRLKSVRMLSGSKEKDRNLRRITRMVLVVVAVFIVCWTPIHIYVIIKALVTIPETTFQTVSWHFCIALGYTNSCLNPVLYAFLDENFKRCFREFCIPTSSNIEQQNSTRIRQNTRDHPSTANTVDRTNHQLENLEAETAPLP
Data set [4] relates to Rattus norvegicus. Put plainly: Inhibition of cocaine-prime-induced reinstatement in Sprague-Dawley rat at 0.1 to 0.3 mg/kg, ip administered 10 mins prior to cocaine challenge relative to vehicle-treated control. The format is functional, organism-based. In short, it runs like this:
(§3)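 Male Sprague-Dawley rats (300–350 g) self-administered IV cocaine (0.5 mg/kg/infusion, jugular cannula) in daily 2 h sessions on FR5 until stable (<20% variation over 3 days). Extinction with saline-heparin and no light cue until responses fell below 20% of baseline. Agonist given ip in DMSO:Tween 80:water 2:1:7 10 min before a cocaine prime (20 mg/kg). Active lever presses recorded.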

In data set [5] the test system is Rattus norvegicus. Put plainly: Toxicity in Sprague-Dawley rat assessed as inactive lever pressing during reinstatement period at 0.3 mg/kg, ip. Also noted: dose 0.3 mg/kg, route intraperitoneal. The class given is organism-based. As to conditions: in vivo. In short, it runs like this:
as §2

Data set [6] relates to Rattus norvegicus. As to the kind of experiment: Toxicity in Sprague-Dawley rat assessed as inactive lever pressing during self administration period at 1 mg/kg, ip. The format is organism-based. Also noted: dose 1 mg/kg, route intraperitoneal. As to conditions: in vivo. In short, it runs like this: as §2
For data set [7], the system named is Rattus norvegicus. Put plainly: Toxicity in Sprague-Dawley rat assessed as inactive lever pressing during reinstatement period at 1 mg/kg, ip. The format is organism-based. Also noted: dose 1 mg/kg, route intraperitoneal. As to conditions: in vivo. The method, boiled down: as §2
Data set [8] deals with Rattus norvegicus. As to the kind of experiment: Toxicity in Sprague-Dawley rat assessed as inactive lever pressing during self administration period at 0.3 mg/kg, ip. The format is organism-based. Also noted: dose 0.3 mg/kg, route intraperitoneal. As to conditions: in vivo. In short, it runs like this: as §2
The subject of data set [9] is Rattus norvegicus. As to the kind of experiment: Inhibition of cocaine-prime-induced reinstatement in Sprague-Dawley rat at 0.3 to 1 mg/kg, ip administered 10 mins prior to cocaine challenge relative to vehicle-treated control. The format is functional, organism-based. In short, it runs like this: as §3
Data set [10] relates to Rattus norvegicus. Put plainly: Inhibition of cocaine-prime-induced reinstatement in Sprague-Dawley rat at 1 mg/kg, ip administered 10 mins prior to cocaine challenge relative to vehicle-treated control. The format is functional, organism-based. Also noted: dose 1 mg/kg. The method, boiled down: as §3

SMILES strings stand for the structures. Active and inactive are the calls of the source. The calls are words filed in the database; no cut-off is given here.

Kappa-type opioid receptor, sequence (P41145 whole entry): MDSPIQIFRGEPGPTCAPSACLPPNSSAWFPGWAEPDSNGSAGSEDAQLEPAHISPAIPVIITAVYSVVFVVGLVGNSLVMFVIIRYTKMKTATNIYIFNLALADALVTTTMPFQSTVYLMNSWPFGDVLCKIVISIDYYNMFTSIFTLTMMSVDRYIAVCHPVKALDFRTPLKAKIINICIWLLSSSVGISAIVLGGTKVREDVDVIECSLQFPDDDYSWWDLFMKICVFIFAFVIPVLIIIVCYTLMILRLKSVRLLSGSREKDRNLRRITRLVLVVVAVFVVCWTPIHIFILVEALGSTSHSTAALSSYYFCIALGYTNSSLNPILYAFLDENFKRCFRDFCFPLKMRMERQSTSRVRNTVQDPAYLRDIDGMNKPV

Consider `C#Cc1occc1[C@@H]1C[C@]2(C)[C@H]3C(=O)[C@@H](OC(C)=O)C[C@@H](C(=O)OC)[C@]3(C)CC[C@H]2C(=O)O1`, for which the values for the EC50 (in data set [1]; at Mu-type opioid receptor) were 0.019 nM and no less than 10 µM, respectively. For the same molecule, the Emax in data set [1] turned out to be 100%. Moreover, the Activity result in the data set with Rattus norvegicus [2], in the data set with Rattus norvegicus [3], in the data set with Rattus norvegicus [5], in the data set on Rattus norvegicus [6], with Rattus norvegicus [7] and in the data set with Rattus norvegicus [8] was “Non-toxic” throughout. Further, in the data set on Rattus norvegicus [4], the inhibition entry is “Active”.
For the molecule `COC(=O)[C@@H]1C[C@H](OC(C)=O)C(=O)[C@H]2[C@@]1(C)CC[C@H]1C(=O)O[C@H](c3ccoc3Br)C[C@]21C`, the Activity result in the data set on Rattus norvegicus [2], with Rattus norvegicus [3], in the data set on Rattus norvegicus [5], in the data set with Rattus norvegicus [6], in the data set on Rattus norvegicus [7] and with Rattus norvegicus [8] was “Non-toxic” each time. Besides, at Mu-type opioid receptor, the EC50 is no less than 10 µM. Moreover, the inhibition result in the data set with Rattus norvegicus [9] is “Active”.
For `COC(=O)[C@@H]1C[C@H](OC(C)=O)C(=O)[C@H]2[C@@]1(C)CC[C@H]1C(=O)O[C@H](c3ccoc3C)C[C@]21C`, the figures for the EC50 (in [1]; on Mu-type opioid receptor) were 0.41 nM and no less than 10 µM, respectively. Moreover, the Emax in [1] came to 100%. The Activity result in the data set on Rattus norvegicus [2], in the data set with Rattus norvegicus [3], in the data set with Rattus norvegicus [5], in the data set with Rattus norvegicus [6], with Rattus norvegicus [7] and in the data set with Rattus norvegicus [8] was “Non-toxic” in each case. Also, in the data set with Rattus norvegicus [10], the inhibition result was “inactive”.

For orientation: EC50 means the concentration needed to bring the measured effect to its halfway point. What is called Emax is the size of the effect at its maximum, as opposed to the concentration needed.
